Data published in ChEMBL document CHEMBL4406880, “Design, synthesis, and bioactivity of dihydropyrimidine derivatives as kinesin spindle protein inhibitors” (Bioorg Med Chem, 2019).

Legend:
Assay type in all cases: functional
[1] = system: SR; test: Growth inhibition of human SR cells assessed as growth percentage at 10 uM incubated for 48 hrs by sulforhodamine B assay relative to control; settings: read-out: Activity
Summary of the method: (§1)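 NCI-60 single-dose screen. Cells were grown in RPMI 1640 with 5% FBS and 2 mM L-glutamine and plated at 5,000–40,000 cells/well. After an overnight preincubation at 37 °C in 5% CO2, compound was added at a final 10 µM from a DMSO stock, with DMSO/PBS controls. After 48 h, cells were TCA-fixed and stained with 0.4% SRB, and absorbance was read at 515 nm. Growth is given as a percentage of untreated control.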

[2] = system: MOLT-4; test: Growth inhibition of human MOLT4 cells assessed as growth percentage at 10 uM incubated for 48 hrs by sulforhodamine B assay relative to control; settings: MOLT-4, 48 h, read-out: Activity
Summary of the method: (§2)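 NCI-60 one-dose screen. Cells in RPMI 1640 with 5% FBS and 2 mM L-glutamine, seeded at 5,000–40,000 cells/well according to doubling time, and preincubated overnight at 37 °C, 5% CO2. A time-zero plate was TCA-fixed at drug addition. Compound from DMSO stock, final 10 µM, 48 h; DMSO vehicle controls. Fixation with TCA, 10% final (16% for suspension cells). SRB stain, Tris solubilization, A515. Result given as % growth versus untreated cells.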

[3] = system: HL-60(TB); test: Growth inhibition of human HL-60(TB) cells assessed as growth percentage at 10 uM incubated for 48 hrs by sulforhodamine B assay relative to control; settings: HL-60, 48 h, read-out: Activity
Summary of the method: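 NCI-60 single-dose screen. Cells in RPMI 1640 with 5% FBS and 2 mM L-glutamine are plated at 5,000–40,000 cells/well and preincubated overnight at 37 °C, 5% CO2. Compound is added from a DMSO stock at 10 µM final for 48 h. Cells are TCA-fixed (suspension cells 16% final) and stained with SRB. Absorbance is read at 515 nm, and percentage growth is calculated against untreated controls with a time-zero plate.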

[4] = system: NCI-H23; test: Growth inhibition of human NCI-H23 cells assessed as growth percentage at 10 uM incubated for 48 hrs by sulforhodamine B assay relative to control; settings: NCI-H23, 48 h, read-out: Activity; summary of the method: as §2
[5] = system: COLO 205; test: Growth inhibition of human COLO205 cells assessed as growth percentage at 10 uM incubated for 48 hrs by sulforhodamine B assay relative to control; settings: COLO 205, 48 h, read-out: Activity
Summary of the method: (§3)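 NCI-60 one-dose screen: cells in RPMI 1640 with 5% FBS and 2 mM L-glutamine, plated at 5,000–40,000 cells/well and preincubated 24 h at 37 °C, 5% CO2. Compound is added from a DMSO stock to a final 10 µM and incubated 48 h. Cells are TCA-fixed and stained with sulforhodamine B, read at 515 nm. Output is % growth versus untreated control, with a time-zero plate.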

[6] = system: HCC 2998; test: Growth inhibition of human HCC2998 cells assessed as growth percentage at 10 uM incubated for 48 hrs by sulforhodamine B assay relative to control; settings: HCC 2998, 48 h, read-out: Activity; summary of the method: as §3
[7] = system: SF-268; test: Growth inhibition of human SF268 cells assessed as growth percentage at 10 uM incubated for 48 hrs by sulforhodamine B assay relative to control; settings: SF-268, 48 h, read-out: Activity; summary of the method: as §1
[8] = system: SF-539; test: Growth inhibition of human SF539 cells assessed as growth percentage at 10 uM incubated for 48 hrs by sulforhodamine B assay relative to control; settings: SF-539, 48 h, read-out: Activity; summary of the method: as §1
[9] = system: SNB-19; test: Growth inhibition of human SNB19 cells assessed as growth percentage at 10 uM incubated for 48 hrs by sulforhodamine B assay relative to control; settings: SNB-19, 48 h, read-out: Activity; summary of the method: as §1
[10] = system: SNB-75; test: Growth inhibition of human SNB75 cells assessed as growth percentage at 10 uM incubated for 48 hrs by sulforhodamine B assay relative to control; settings: SNB-75, 48 h, read-out: Activity; summary of the method: as §1
[11] = system: LOX IMVI; test: Growth inhibition of human LOXIMVI cells assessed as growth percentage at 10 uM incubated for 48 hrs by sulforhodamine B assay relative to control; settings: read-out: Activity; summary of the method: as §2
[12] = system: M14; test: Growth inhibition of human M14 cells assessed as growth percentage at 10 uM incubated for 48 hrs by sulforhodamine B assay relative to control; settings: M14, 48 h, read-out: Activity; summary of the method: as §2
[13] = system: SK-MEL-2; test: Growth inhibition of human SK-MEL-2 cells assessed as growth percentage at 10 uM incubated for 48 hrs by sulforhodamine B assay relative to control; settings: SK-MEL-2, 48 h, read-out: Activity; summary of the method: as §1
[14] = system: SK-MEL-5; test: Growth inhibition of human SK-MEL-5 cells assessed as growth percentage at 10 uM incubated for 48 hrs by sulforhodamine B assay relative to control; settings: SK-MEL-5, 48 h, read-out: Activity; summary of the method: as §1
[15] = system: UACC-257; test: Growth inhibition of human UACC257 cells assessed as growth percentage at 10 uM incubated for 48 hrs by sulforhodamine B assay relative to control; settings: UACC-257, 48 h, read-out: Activity; summary of the method: as §1
[16] = system: 786-0; test: Growth inhibition of human 786-0 cells assessed as growth percentage at 10 uM incubated for 48 hrs by sulforhodamine B assay relative to control; settings: 786-0, 48 h, read-out: Activity; summary of the method: as §3
[17] = system: RXF 393; test: Growth inhibition of human RXF393 cells assessed as growth percentage at 10 uM incubated for 48 hrs by sulforhodamine B assay relative to control; settings: RXF 393, 48 h, read-out: Activity; summary of the method: as §1
[18] = system: TK-10; test: Growth inhibition of human TK10 cells assessed as growth percentage at 10 uM incubated for 48 hrs by sulforhodamine B assay relative to control; settings: TK-10, 48 h, read-out: Activity; summary of the method: as §1
[19] = system: UO-31; test: Growth inhibition of human UO31 cells assessed as growth percentage at 10 uM incubated for 48 hrs by sulforhodamine B assay relative to control; settings: UO-31, 48 h, read-out: Activity; summary of the method: as §1
[20] = system: DU-145; test: Growth inhibition of human DU145 cells assessed as growth percentage at 10 uM incubated for 48 hrs by sulforhodamine B assay relative to control; settings: DU-145, 48 h, read-out: Activity; summary of the method: as §3
[21] = system: Hs-578T; test: Growth inhibition of human Hs 578T cells assessed as growth percentage at 10 uM incubated for 48 hrs by sulforhodamine B assay relative to control; settings: read-out: Activity; summary of the method: as §2
[22] = system: BT-549; test: Growth inhibition of human BT549 cells assessed as growth percentage at 10 uM incubated for 48 hrs by sulforhodamine B assay relative to control; settings: BT-549, 48 h, read-out: Activity; summary of the method: as §3
[23] = system: T47D; test: Growth inhibition of human T47D cells assessed as growth percentage at 10 uM incubated for 48 hrs by sulforhodamine B assay relative to control; settings: read-out: Activity; summary of the method: as §1
[24] = system: MDA-MB-468; test: Growth inhibition of human MDA-MB-468 cells assessed as growth percentage at 10 uM incubated for 48 hrs by sulforhodamine B assay relative to control; settings: MDA-MB-468, 48 h, read-out: Activity; summary of the method: as §2

| SMILES | growth at 10 µM [2] [%] | growth at 10 µM [4] [%] | growth at 10 µM [5] [%] | growth at 10 µM [6] [%] | growth at 10 µM [7] [%] | growth at 10 µM [8] [%] | growth at 10 µM [9] [%] | growth at 10 µM [11] [%] | growth at 10 µM [12] [%] | growth at 10 µM [13] [%] | growth at 10 µM [14] [%] | growth at 10 µM [15] [%] | growth at 10 µM [16] [%] | growth at 10 µM [17] [%] | growth at 10 µM [18] [%] | growth at 10 µM [19] [%] | growth at 10 µM [20] [%] | growth at 10 µM [21] [%] | growth at 10 µM [22] [%] | growth at 10 µM [23] [%] | also measured |
| --- | --- | --- | --- | --- | --- | --- | --- | --- | --- | --- | --- | --- | --- | --- | --- | --- | --- | --- | --- | --- | --- |
| CC1=C(C(=O)OC(C)C)C(c2ccc3c(c2)OCO3)NC(=O)N1 (racemic) | 108 | 98.8 | 124 | 116 | 104 | 100 | 93.6 | 96.3 | 104 | 108 | 97.6 | 104 | 102 | 113 | 98.8 | 84.9 | 108 | 102 | 93.7 | 101 | growth at 10 µM [1]: 108%; growth at 10 µM [3]: 108%; growth at 10 µM [10]: 105%; growth at 10 µM [24]: 104% |
| CC1=C(C(=O)OC(C)C)C(c2ccc3c(c2)OCO3)NC(=S)N1 (racemic) | 110 | 99.2 | 123 | 115 | 103 | 98.9 | 95.5 | 97.3 | 99 | 102 | 98.5 | 100 | 104 | 106 | 98 | 84.5 | 109 | 97.3 | 96 | 91.4 | growth at 10 µM [1]: 103%; growth at 10 µM [3]: 105%; growth at 10 µM [10]: 95.2%; growth at 10 µM [24]: 115% |
| CC(=O)N1C(=S)NC(C)=C(C(=O)OCc2ccccc2)C1c1ccc2c(c1)OCO2 (racemic) | 58.7 | 94 | 91.8 | 110 | 73.8 | 84.2 | 87.8 | 74.1 | 54 | 88.6 | 91.2 | 77.7 | 96.8 | 101 | 100 | 85.4 | 95 | 76.8 | 88.8 | 58.1 | growth at 10 µM [3]: 33.6%; growth at 10 µM [10]: 80.4%; growth at 10 µM [24]: 78.9% |
| COCCOC(=O)C1=C(C)NC(=S)NC1c1ccc2c(c1)OCO2 (racemic) | 96.9 | 96.2 | 117 | 110 | 97.4 | 99.2 | 100 | 101 | 104 | 93 | 97.6 | 90.2 | 107 | 101 | 104 | 87.8 | 108 | 104 | 109 | 94.8 | growth at 10 µM [1]: 95.5%; growth at 10 µM [3]: 92.1% |
| CC1=C(C(=O)OCC(C)C)C(c2ccc3c(c2)OCO3)NC(=S)N1 (racemic) | 89.1 | 99.5 | 123 | 112 | 97.8 | 109 | 103 | 96.3 | 120 | 101 | 92.5 | 95.6 | 104 | 100 | 101 | 89.4 | 109 | 101 | 95 | 81.9 | growth at 10 µM [1]: 104%; growth at 10 µM [3]: 101%; growth at 10 µM [10]: 94.1%; growth at 10 µM [24]: 94.6% |
| COCCOC(=O)C1=C(C)NC(=S)N(C(C)=O)C1c1ccc2c(c1)OCO2 (racemic) | 103 | 99.1 | 100 | 113 | 98.4 | 97.6 | 99.3 | 97.2 | 96.1 | 108 | 104 | 95.3 | 108 | 111 | 102 | 82 | 106 | 93.7 | 103 | 86.9 | growth at 10 µM [3]: 97.8%; growth at 10 µM [10]: 83%; growth at 10 µM [24]: 105% |
| CC1=C(C(=O)OCc2ccccc2)C(c2ccc3c(c2)OCO3)n2c(nc3ccccc32)N1 (racemic) | 37.1 to 41 | 49.3 to 56 | 37.2 to 43 | 50 to 56.4 | 26 to 59.6 | 9.94 to 21 | 33 to 41.6 | 34.6 to 38 | 28.1 to 35 | 33 to 47.8 | 25.5 to 28 | 34 to 60.4 | 31 to 43.1 | 30 to 53.2 | 64 to 65.6 | 28 to 51.1 | 49 to 53.5 | 0.75 to 14 | 44 to 50.5 | 31 to 40.9 | growth at 10 µM [1]: 9.81 to 43% |
| CC1=C(C(=O)OCc2ccccc2)C(c2ccc3c(c2)OCO3)NC(=S)N1 (racemic) | 78.2 | 94.5 | 117 | 120 | 97.3 | 99.3 | 103 | 98.5 | 102 | 96.7 | 88.9 | 96.7 | 105 | 94.4 | 105 | 89.2 | 101 | 90.2 | 103 | 74 | growth at 10 µM [1]: 77.2%; growth at 10 µM [3]: 56.1% |
